In ChEMBL document CHEMBL1141689, “Synthesis and biological evaluation of 2-amino-3-(3',4',5'-trimethoxybenzoyl)-6-substituted-4,5,6,7-tetrahydrothieno[2,3-c]pyridine derivatives as antimitotic agents and inhibitors of tubulin polymerization” (Bioorg Med Chem Lett, 2008):

Tests used:
[1] = Antiproliferative activity against human Molt4/C8 cells; format: functional, cell-based; details: MOLT-4
CCRF-CEM = assay: Antiproliferative activity against human CEM cells; format: cell-based
FM3A = assay: Antiproliferative activity against mouse FM3A cells; format: functional, cell-based
L1210 = assay: Antiproliferative activity against mouse L1210 cells; format: functional, cell-based
K562 [2] = assay: Cell cycle arrest in human K562 cells assessed as accumulation at S phase at 500 nM after 24 hrs using propidium iodide staining by flow cytometry; format: functional
How it was run: (§1)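 K562 leukaemia cells were cultured 24 h with compound or without compound as a control, then washed once in ice-cold PBS. They were resuspended at 1 × 10^6/mL in hypotonic propidium iodide (50 μg/mL) in 0.1% sodium citrate with 0.03% (v/v) Nonidet P-40 and incubated 30 min. DNA content was read by flow cytometry as single-parameter histograms, and cell-cycle phase distribution was modelled from them.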

K562 [3] = assay: Cell cycle arrest in human K562 cells assessed as accumulation at G0/G1 phase at 500 nM after 24 hrs using propidium iodide staining by flow cytometry; format: functional; how it was run: as §1
K562 [4] = assay: Cell cycle arrest in human K562 cells assessed as accumulation at G2/M phase at 500 nM after 24 hrs using propidium iodide staining by flow cytometry; format: functional; how it was run: as §1
K562 [5] = assay: Cell cycle arrest in human K562 cells assessed as accumulation at sub G0/G1 phase at 500 nM after 24 hrs using propidium iodide staining by flow cytometry; format: functional; how it was run: as §1
Bos taurus [6] = species on record: Bos taurus; assay: Displacement of [3H]colchicine from bovine brain tubulin at 5 uM
Bos taurus [7] = species on record: Bos taurus; assay: Displacement of [3H]colchicine from bovine brain tubulin at 1 uM
K562 [8] = assay: Cell cycle arrest in human K562 cells assessed as accumulation at sub G0/G1 phase at 70 nM after 24 hrs using propidium iodide staining by flow cytometry; format: functional
K562 [9] = assay: Cell cycle arrest in human K562 cells assessed as accumulation at G2/M phase at 70 nM after 24 hrs using propidium iodide staining by flow cytometry; format: functional
K562 [10] = assay: Cell cycle arrest in human K562 cells assessed as accumulation at G0/G1 phase at 70 nM after 24 hrs using propidium iodide staining by flow cytometry; format: functional
K562 [11] = assay: Cell cycle arrest in human K562 cells assessed as accumulation at S phase at 70 nM after 24 hrs using propidium iodide staining by flow cytometry; format: functional
[12] = Inhibition of tubulin polymerization
K562 [13] = assay: Cell cycle arrest in human K562 cells assessed as accumulation at sub G0/G1 phase at 80 nM after 24 hrs using propidium iodide staining by flow cytometry; format: functional; how it was run: as §1
K562 [14] = assay: Cell cycle arrest in human K562 cells assessed as accumulation at G0/G1 phase at 80 nM after 24 hrs using propidium iodide staining by flow cytometry; format: functional; how it was run: as §1
K562 [15] = assay: Cell cycle arrest in human K562 cells assessed as accumulation at S phase at 80 nM after 24 hrs using propidium iodide staining by flow cytometry; format: functional; how it was run: as §1
K562 [16] = assay: Cell cycle arrest in human K562 cells assessed as accumulation at G2/M phase at 80 nM after 24 hrs using propidium iodide staining by flow cytometry; format: functional; how it was run: as §1

IC50 (CCRF-CEM) | IC50 (L1210) | Compound | IC50 [1] | IC50 (FM3A) | further results
> 10 µM | > 10 µM | COc1cc(C(=O)c2c(N)sc3c2CCN(Cc2ccccc2)C3)cc(OC)c1OC | > 10 µM | > 10 µM | –
1.2 µM | 1.1 µM | CCCOC(=O)N1CCc2c(sc(N)c2C(=O)c2cc(OC)c(OC)c(OC)c2)C1 | 0.47 µM | 1.4 µM | –
– | 1.1 µM | COc1cc(C(=O)c2c(N)sc3c2CCN(C(=S)NC2CCCCC2)C3)cc(OC)c1OC | 0.75 µM | 1.4 µM | –
– | – | COc1ccc(/C=C\c2cc(OC)c(OC)c(OC)c2)cc1O [COMBRETASTATIN A4] | 0.0016 µM | – | Activity (Bos taurus [7]): 90%; Activity (Bos taurus [6]): 99%
> 10 µM | > 10 µM | CCCN1CCc2c(sc(N)c2C(=O)c2cc(OC)c(OC)c(OC)c2)C1 | > 10 µM | > 10 µM | –
1.8 µM | 4.9 µM | CNC(=S)N1CCc2c(sc(N)c2C(=O)c2cc(OC)c(OC)c(OC)c2)C1 | 1.6 µM | 2.8 µM | –
> 10 µM | > 10 µM | COc1cc(C(=O)c2c(N)sc3c2CCN(C(=O)NC2CCCCC2)C3)cc(OC)c1OC | > 10 µM | > 10 µM | –
1.7 µM | 2.1 µM | CCN1CCc2c(sc(N)c2C(=O)c2cc(OC)c(OC)c(OC)c2)C1 | 1.8 µM | 1.9 µM | –
> 10 µM | > 10 µM | COc1cc(C(=O)c2c(N)sc3c2CCN(C(=O)NCc2ccc(F)cc2)C3)cc(OC)c1OC | > 10 µM | > 10 µM | –
0.09 µM | 0.025 µM | COC(=O)N1CCc2c(sc(N)c2C(=O)c2cc(OC)c(OC)c(OC)c2)C1 | 0.045 µM | 0.046 µM | Activity (Bos taurus [7]): 71%; Activity (K562 [8]): 11%; Activity (K562 [9]): 33%; Activity (K562 [10]): 34%; Activity (K562 [11]): 33%; IC50 [12]: 0.6 µM; Activity (Bos taurus [6]): 84%
> 10 µM | > 10 µM | CCCCNC(=O)N1CCc2c(sc(N)c2C(=O)c2cc(OC)c(OC)c(OC)c2)C1 | > 10 µM | > 10 µM | –
> 10 µM | > 10 µM | COc1cc(C(=O)c2c(N)sc3c2CCN(C(=O)OCC(C)C)C3)cc(OC)c1OC | > 10 µM | > 10 µM | –
6.7 µM | 6.8 µM | CCNC(=S)N1CCc2c(sc(N)c2C(=O)c2cc(OC)c(OC)c(OC)c2)C1 | 4.8 µM | 6.9 µM | –
> 10 µM | > 10 µM | COc1cc(C(=O)c2c(N)sc3c2CCN(C(=O)Nc2ccccc2)C3)cc(OC)c1OC | > 10 µM | > 10 µM | –
> 10 µM | > 10 µM | COc1cc(C(=O)c2c(N)sc3c2CCN(C(=S)NC(C)(C)C)C3)cc(OC)c1OC | > 10 µM | > 10 µM | –
> 10 µM | > 10 µM | COc1cc(C(=O)c2c(N)sc3c2CCN(C(=O)NC(C)C)C3)cc(OC)c1OC | > 10 µM | > 10 µM | –
1.4 µM | 3.9 µM | COc1cc(C(=O)c2c(N)sc3c2CCN(C(C)=O)C3)cc(OC)c1OC | 1.1 µM | 1.2 µM | –
> 10 µM | > 10 µM | COc1cc(C(=O)c2c(N)sc3c2CCN(C(=S)NC(C)C)C3)cc(OC)c1OC | > 10 µM | > 10 µM | –
8.3 µM | > 10 µM | COc1cc(C(=O)c2c(N)sc3c2CCN(C(=O)OCc2ccccc2)C3)cc(OC)c1OC | 7.5 µM | > 10 µM | –
0.074 µM | 0.09 µM | COc1cc(C(=O)c2c(N)sc3ccccc23)cc(OC)c1OC | 0.073 µM | 0.1 µM | Activity (Bos taurus [7]): 25%; IC50 [12]: 1.9 µM; Activity (Bos taurus [6]): 71%
> 10 µM | > 10 µM | COc1cc(C(=O)c2c(N)sc3c2CCN(C(=O)Oc2ccccc2)C3)cc(OC)c1OC | > 10 µM | > 10 µM | –
> 10 µM | > 10 µM | COc1cc(C(=O)c2c(N)sc3c2CCN(C(=O)OC(C)(C)C)C3)cc(OC)c1OC | > 10 µM | > 10 µM | –
> 10 µM | > 10 µM | COc1cc(C(=O)c2c(N)sc3c2CCN(C(=O)NCc2ccccc2)C3)cc(OC)c1OC | > 10 µM | > 10 µM | –

Compound | IC50 (CCRF-CEM) | IC50 (L1210) | IC50 [1] | IC50 (FM3A) | further results
COc1cc(C(=O)c2c(N)sc3cnccc23)cc(OC)c1OC | 1 µM | 0.37 µM | 0.34 µM | 0.4 µM | Activity (K562 [2]): 27%; Activity (K562 [3]): 19%; Activity (K562 [4]): 54%; Activity (K562 [5]): 14%; Activity (Bos taurus [6]): 27%
COc1cc(C(=O)c2c(N)sc3c2CCN(C)C3)cc(OC)c1OC | > 10 µM | > 10 µM | > 10 µM | > 10 µM | –
CCOC(=O)N1CCc2c(sc(N)c2C(=O)c2cc(OC)c(OC)c(OC)c2)C1 | 0.44 µM | 0.095 µM | 0.29 µM | 0.057 µM | Activity (Bos taurus [7]): 67%; Activity (K562 [13]): 10%; Activity (K562 [14]): 30%; IC50 [12]: 0.6 µM; Activity (K562 [15]): 30%; Activity (K562 [16]): 40%; Activity (Bos taurus [6]): 82%
